From ChEMBL document CHEMBL3046736, “Kinetic studies of novel inhibitors of endomorphin degrading enzymes” (Med Chem Res, 2012)
pKi: −log10 of the molar value. Residues, ends and D or L forms follow the SMILES beside them.

Columns and labels:
Dipeptidyl peptidase 4 [1] = molecular target: T1, Dipeptidyl peptidase 4 (Homo sapiens, UniProt P27487); experiment: Inhibition of DPP-4 (unknown origin) assessed as half-life of endomorphin-2 after 30 min by RP-HPLC analysis (reference value: […] +/- 0.64 min)
Target sequence in this assay (P27487 whole entry, looked up): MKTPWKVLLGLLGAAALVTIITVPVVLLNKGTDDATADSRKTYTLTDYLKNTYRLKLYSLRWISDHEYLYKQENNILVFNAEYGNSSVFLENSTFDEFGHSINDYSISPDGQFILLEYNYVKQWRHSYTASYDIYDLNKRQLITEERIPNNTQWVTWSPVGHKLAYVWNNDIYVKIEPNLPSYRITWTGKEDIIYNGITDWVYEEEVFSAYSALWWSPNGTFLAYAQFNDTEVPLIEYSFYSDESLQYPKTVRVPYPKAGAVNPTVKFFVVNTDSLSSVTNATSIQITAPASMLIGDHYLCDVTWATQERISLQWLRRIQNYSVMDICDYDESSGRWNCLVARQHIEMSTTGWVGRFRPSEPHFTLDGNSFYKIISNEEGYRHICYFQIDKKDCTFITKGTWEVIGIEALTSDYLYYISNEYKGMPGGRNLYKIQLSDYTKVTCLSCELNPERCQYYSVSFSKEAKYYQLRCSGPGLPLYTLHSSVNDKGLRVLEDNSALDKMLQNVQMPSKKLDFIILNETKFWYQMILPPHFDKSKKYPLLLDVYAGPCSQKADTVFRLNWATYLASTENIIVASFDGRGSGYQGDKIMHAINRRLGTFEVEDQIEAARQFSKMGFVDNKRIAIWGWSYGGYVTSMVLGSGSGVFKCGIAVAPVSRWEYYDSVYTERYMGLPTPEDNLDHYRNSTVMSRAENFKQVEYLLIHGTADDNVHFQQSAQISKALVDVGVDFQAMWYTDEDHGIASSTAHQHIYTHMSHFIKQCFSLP

Dipeptidyl peptidase 4 [2] = molecular target: T1, Dipeptidyl peptidase 4; experiment: Inhibition of DPP-4 (unknown origin) assessed as half-life of endomorphin-1 after 30 min by RP-HPLC analysis (reference value: […] +/- 0.52 min)
Target sequence in this assay (P27487 whole entry, looked up): as above

Dipeptidyl peptidase 4 [3] = molecular target: T1, Dipeptidyl peptidase 4; experiment: Inhibition of DPP-4 (unknown origin) assessed as inhibition of endomorphin-2 degradation after 30 min
Outline: (§1)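 Purified commercial DPP IV (0.002 mg protein/ml) incubated with endomorphin and inhibitor, each from 1 mM solutions in 50 mM Tris–HCl pH 7.4, at 37°C for 0, 7.5, 15, 22.5 and 30 min. Stopped on ice with 1 M HCl, centrifuged. Rate constant k from linear regression of ln(A/A0) of peptide peak area versus time; t1/2 = ln2/k. Three independent experiments in duplicate.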

Dipeptidyl peptidase 4 [4] = molecular target: T1, Dipeptidyl peptidase 4; experiment: Inhibition of DPP-4 (unknown origin) assessed as inhibition of endomorphin-1 degradation after 30 min; outline: as §1
Aminopeptidase N [5] = molecular target: T2, Aminopeptidase N (Homo sapiens, UniProt P15144); experiment: Inhibition of APM (unknown origin) assessed as inhibition of endomorphin-1 degradation after 30 min
Aminopeptidase N [6] = molecular target: T2, Aminopeptidase N
Aminopeptidase N [7] = molecular target: T2, Aminopeptidase N; remark: listed apart in the source
Aminopeptidase N [8] = molecular target: T2, Aminopeptidase N; experiment: Inhibition of APM (unknown origin) assessed as inhibition of endomorphin-2 degradation after 30 min

T2 sequence (P15144 whole entry): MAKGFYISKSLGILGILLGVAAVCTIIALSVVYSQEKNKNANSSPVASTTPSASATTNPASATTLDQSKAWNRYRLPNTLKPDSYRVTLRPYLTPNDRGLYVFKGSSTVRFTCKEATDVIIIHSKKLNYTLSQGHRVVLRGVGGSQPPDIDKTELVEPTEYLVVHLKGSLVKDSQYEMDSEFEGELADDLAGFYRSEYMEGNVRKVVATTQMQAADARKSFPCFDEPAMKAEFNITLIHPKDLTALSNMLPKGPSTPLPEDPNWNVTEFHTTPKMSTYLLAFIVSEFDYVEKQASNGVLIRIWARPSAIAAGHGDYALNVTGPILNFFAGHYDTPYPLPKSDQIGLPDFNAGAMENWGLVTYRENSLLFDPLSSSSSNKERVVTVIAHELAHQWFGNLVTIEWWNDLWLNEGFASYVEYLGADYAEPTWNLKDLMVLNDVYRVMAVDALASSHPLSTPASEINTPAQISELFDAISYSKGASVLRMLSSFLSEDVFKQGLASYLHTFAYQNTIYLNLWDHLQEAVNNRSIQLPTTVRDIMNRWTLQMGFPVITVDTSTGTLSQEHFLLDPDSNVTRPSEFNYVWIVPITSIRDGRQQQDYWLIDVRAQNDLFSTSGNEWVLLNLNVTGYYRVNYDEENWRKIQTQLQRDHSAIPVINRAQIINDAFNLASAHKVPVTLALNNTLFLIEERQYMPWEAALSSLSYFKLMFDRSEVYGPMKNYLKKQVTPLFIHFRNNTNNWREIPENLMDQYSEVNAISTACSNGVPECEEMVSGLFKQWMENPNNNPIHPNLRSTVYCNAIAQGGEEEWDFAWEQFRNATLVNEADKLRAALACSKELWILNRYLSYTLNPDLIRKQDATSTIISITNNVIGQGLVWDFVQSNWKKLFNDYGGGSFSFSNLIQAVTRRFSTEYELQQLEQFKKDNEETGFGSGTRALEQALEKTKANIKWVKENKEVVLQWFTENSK

Q: Which T1/2 (Dipeptidyl peptidase 4 [1]) does the source give for `CC[C@H](C)[C@H](N)C(=O)N1CCC[C@H]1C(=O)N[C@H](C(=O)O)[C@@H](C)CC` here?
A: The T1/2 was 383 min.

Q: And the T1/2 (Dipeptidyl peptidase 4 [2])?
A: The T1/2 was 530 min.

Q: For `C[C@H](NC(=O)[C@@H]1CCCN1C(=O)[C@@H](N)Cc1ccc(O)cc1)C(N)=O` (H-Tyr-Pro-Ala-NH2), which T1/2 (Dipeptidyl peptidase 4 [1]) is on record?
A: The T1/2 was 19.8 min.

Q: And the T1/2 (Dipeptidyl peptidase 4 [2])?
A: Its T1/2 is 22.9 min.

Q: And the pKi (Dipeptidyl peptidase 4 [3])?
A: The pKi was 3.77.

Q: And the inhibition (Dipeptidyl peptidase 4 [3])?
A: The inhibition was 44.8%.

Q: And the pKi (Dipeptidyl peptidase 4 [4])?
A: The pKi was 3.38.

Q: What about the inhibition (Dipeptidyl peptidase 4 [4]) of the same compound?
A: Its inhibition is 26.7%.

Q: For `C[C@H](NC(=O)[C@@H]1CCCN1C(=O)[C@@H](N)Cc1ccc(O)cc1)C(=O)O` (H-Tyr-Pro-Ala-OH), which T1/2 (Dipeptidyl peptidase 4 [1]) is on record?
A: The T1/2 was 27.4 min.

Q: What about the T1/2 (Dipeptidyl peptidase 4 [2]) of the same compound?
A: The T1/2 was 27.5 min.

Q: `CCCCC[C@H](CC(=O)NO)C(=O)N[C@H](C(=O)N1CCC[C@H]1CO)C(C)C` [ACTINONIN] was tested. Which pKi (Aminopeptidase N [5]) did it give?
A: Its pKi is 3.41.

Q: What about the T1/2 (Aminopeptidase N [6]) of the same compound?
A: Its T1/2 is 46.3 min.

Q: What about the T1/2 (Aminopeptidase N [7]) of the same compound?
A: The T1/2 was 36.8 min.

Q: What about the pKi (Aminopeptidase N [8]) of the same compound?
A: The pKi was 3.52.
